Screening results as filed in PubChem BioAssay.
Rows were chosen to be rich in hits. Some 2.3% of all compounds tested hit in one or more screens of this group.
V1aR counter – V1a receptor agonism, counter-screen for OXTR agonists | P37288 | CHO-V1R cells, Fluo-8 calcium fluorescence, agonist mode; 0% DMSO, 100% 3 nM vasopressin | activation, % at 3 µM | actives 0.25% (n = 320,000);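 active means activation above the mean activation of all tested compounds plus 3 SD, per screening run, cut at about 20% in these data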;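 further: signal is peak over basal fluorescence ratio across a 100 second FLIPR read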
TAAR1 agonist – agonists of human TAAR1. CHO RD-HGA16 TAAR1, Fluo-8 calcium fluorescence; vehicle wells 0%, saturating PEA agonist 100%. actives 0.99% (n = 360,000). activation, % at 3 µM. Q96RJ0;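 active means activation above the mean activation of all test compounds in the run plus 3 SD, cut at about 38% in these data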
Target sequence (Q96RJ0 whole entry, looked up): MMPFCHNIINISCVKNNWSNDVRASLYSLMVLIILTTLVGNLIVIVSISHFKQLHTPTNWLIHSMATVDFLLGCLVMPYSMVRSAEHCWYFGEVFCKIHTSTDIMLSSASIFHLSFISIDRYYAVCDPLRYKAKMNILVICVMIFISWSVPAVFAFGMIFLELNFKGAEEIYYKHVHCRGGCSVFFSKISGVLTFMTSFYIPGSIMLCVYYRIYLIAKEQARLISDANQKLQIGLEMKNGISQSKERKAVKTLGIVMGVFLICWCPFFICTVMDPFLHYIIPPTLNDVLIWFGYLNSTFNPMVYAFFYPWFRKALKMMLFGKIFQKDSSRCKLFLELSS
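Repeats: no replicates (n 1) | Material: CHO-derived RD-HGA16 cells with stable Gα16 and human TAAR1 | Technique: Kinetic Fluo-8 calcium fluorescence | Schedule: 17-24 h seeding, 75 min 37 °C dye, 30 min RT | Evaluation: % activation from peak over basal fluorescence ratio, DMSO-to-PEA scaled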
TAAR1 antag – human TAAR1 antagonism; inhibition, % at 3 µM; AID 624466; actives 1.5% (n = 360,000); CHO RD-HGA16 TAAR1, Fluo-8 calcium fluorescence, antagonist;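 active means inhibition above a per-plate cutoff, the mean inhibition of test compounds on that plate plus 3 SD, cut at about 49% in these data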;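 further: 0% = DMSO plus EC80 beta-PEA response and 100% = DMSO alone without agonist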
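Assay system: RD-HGA16 CHO cells with stable hTAAR1 and Gα16 / Reagent: EC80 β-phenethylamine stimulus / Doses: 3 µM, single point / Timing: dye loading 75 min at 37 °C, then 30 min room temperature / Measured by: Fluo-8 intracellular calcium dye fluorescence, real-time kinetic reads / Controls: vehicle wells and EC80 agonist wells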
OXTR agonist – activates the human oxytocin receptor | P30559 | CHO-OTR cells, Fluo-8 calcium fluorescence; normalized: DMSO 0%, oxytocin 100% | activation, % at 3 µM | actives 0.32% (n = 320,000) | AID 2435;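 active means activation above the mean of all tested compounds plus 3 SD, cutoff set per screening run, cut at about 20% in these data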;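 further: peak over basal fluorescence ratio from a 100 s FLIPR kinetic read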
Target sequence (P30559 whole entry, looked up): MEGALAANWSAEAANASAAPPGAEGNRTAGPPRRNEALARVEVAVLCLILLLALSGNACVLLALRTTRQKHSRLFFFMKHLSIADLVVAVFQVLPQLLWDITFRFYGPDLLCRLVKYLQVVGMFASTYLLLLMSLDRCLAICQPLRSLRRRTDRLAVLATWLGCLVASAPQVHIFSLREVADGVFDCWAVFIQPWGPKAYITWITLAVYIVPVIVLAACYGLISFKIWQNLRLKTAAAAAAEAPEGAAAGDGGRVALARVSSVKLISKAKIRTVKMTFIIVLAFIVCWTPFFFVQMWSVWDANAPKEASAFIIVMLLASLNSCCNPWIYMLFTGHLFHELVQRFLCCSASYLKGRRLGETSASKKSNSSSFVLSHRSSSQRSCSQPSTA
OXTR potentiate – potentiators of human oxytocin receptor | CHO-OTR cells, Fluo-8 calcium fluorescence, potentiator mode; 0% = oxytocin EC15, 100% = EC100 | activation, % at 3 µM | actives 0.061% (n = 320,000);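 active means activation above that plate's cutoff, the mean activation of tested compounds plus 3 SD, cut at about 6.6% in these data, passing the limit was not always enough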;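 further: 100% uses oxytocin at 75 nM as the full agonist control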
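assay system = CHO-OTR cells, human receptor | schedule = compound 6 min at room temperature before oxytocin, 100 s read | detection = Fluo-8 intracellular calcium fluorescence, ex 470-495, em 515-575 nm | evaluation = normalized max/min fluorescence ratio, % activation | control set = EC15 oxytocin alone as 0%, 75 nM oxytocin (EC100) as 100%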
TAAR1 ag confirm – human TAAR1 agonism, confirmed. actives 82% (n = 2,400). shares compounds with TAAR1 agonist. activation, % at 3 µM. AID 651783. CHO RD-HGA16 TAAR1, Fluo-8 calcium fluorescence; scaled: DMSO 0%, maximal phenethylamine 100%;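 active means activation above a cutoff set at the run's mean compound activation plus 3 SD, cut at about 39% in these data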
Ga16 nonsel ag – nonselective agonist in parental cells, TAAR1 agonist counter-screen. activation, % at 3 µM. shares compounds with TAAR1 agonist. actives 50% (n = 2,400). AID 651787. CHO-Ga16 parental, Fluo-8 calcium fluorescence; normalized to maximal ATP response, DMSO zero;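 active means activation above the run cutoff, the mean activation over all tested wells plus 3 SD, cut at about 12% in these data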;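 further: 0% = DMSO wells and 100% = maximal ATP response on the peak over basal ratio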
TAAR1 desens – human TAAR1 agonist that also desensitizes the receptor; shares compounds with TAAR1 agonist; CHO RD-HGA16 hTAAR1, Fluo-8 calcium, beta-PEA response inhibition; inhibition, % at 3 µM; actives 46% (n = 2,400);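 active means inhibition above the run cutoff, the mean inhibition of all test compounds plus 3 SD, cut at about 49% in these data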;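 further: beta-PEA stimulus applied at its EC80; loss of beta-PEA calcium signal after compound pretreatment read as receptor desensitization; 0% = DMSO with beta-PEA at EC80 and 100% = DMSO alone without agonist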
Ga16 nonsel ant – nonselective Ga16 antagonism, counter-screen; shares compounds with TAAR1 agonist; CHO-Ga16 ATP-induced calcium, Fluo-8 fluorescence; inhibition, % at 3 µM; actives 39% (n = 2,400); AID 651952;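 active means inhibition above the plate's mean compound inhibition plus 3 SD, computed per plate, cut at about 22% in these data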;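 further: 0% = EC80 ATP with DMSO and 100% = DMSO wells without ATP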
Active calls of the source: *; . = no result given.

SMILES	V1aR counter	TAAR1 agonist	TAAR1 antag	OXTR agonist	OXTR potentiate	TAAR1 ag confirm	Ga16 nonsel ag	TAAR1 desens	Ga16 nonsel ant
Cc1cccc(Cc2nnc(CCC(=O)N(C)C3CCOC3)o2)c1 (centres undefined)	0	4	5	0	-4	.	.	.	.
Cc1ccc(C)c(S(=O)(=O)N(C)C2CCS(=O)(=O)C2)c1 (centres undefined)	0	0	-2	0	-8	.	.	.	.
COc1ccc(CN(C)C(=O)c2ccccc2OCc2c(C)noc2C)c(OC)c1	2	1	-4	1	-6	.	.	.	.
NC(N)=NN=C(c1ccc(F)cc1)c1ccc(C(F)(F)F)cc1	.	51*	-1	.	.	65*	32*	34	28*
COc1cccc(Nc2nc(C(N)Cc3ccc(C(F)(F)F)cc3)cs2)n1 (centres undefined)	.	60*	28	.	.	52*	38*	54*	59*
COc1ccc(OCC(=O)NNC(=S)NC(=O)C2CCCCC2)cc1	2	65*	28	1	-6	78*	51*	38	36*
O=S(=O)(NC1=NCCC1)c1cccc(NC(=S)NCCc2ccccc2)c1	1	62*	-5	0	-5	12	4	6	8
CCOc1ccc(S(=O)(=O)Nc2cccc(C(=O)NCC(c3ccc(OC)cc3)N3CCOCC3)c2)cc1 (centres undefined)	5	5	5	0	-8	.	.	.	.
CCOc1ccccc1CN1CCN(CCCn2cccn2)CC1CCO (centres undefined)	0	0	-6	-1	-1	.	.	.	.
CCOc1ccc(-c2c(C(=O)N/N=C/c3cccs3)nnn2-c2nonc2N)cc1	14	96*	21	12	0	127*	80*	60*	32*
CCCN1C(=O)c2ccccc2NC1c1ccc(O)c(OCC)c1 (centres undefined)	-1	1	4	-1	-2	.	.	.	.
Cc1cc(C)nc(NS(=O)(=O)c2ccc(NC(=O)C3(c4ccc([N+](=O)[O-])cc4)CCCC3)cc2)n1	22*	63*	37	22*	-7	102*	39*	64*	36*
Cc1ccc(C)c(NC(=S)N(CCN(C)C)C(C)c2ccccn2)c1 (centres undefined)	1	2	-4	1	-13	.	.	.	.
O=C(Cc1nnc(NC(=O)Nc2ccccc2)s1)NCc1ccccc1	0	60*	39	0	-1	80*	2	64*	10
CC1CNC(=S)N(c2ccc(F)cc2)C1=O (centres undefined)	.	0	4	.	.	.	.	.	.
O=C(c1ccccn1)N1CCN(S(=O)(=O)c2ccc3ccccc3c2)CC1	2	2	-12	2	-7	.	.	.	.
COc1cc(N=c2ssnc2Cl)c(OC)cc1Cl	5	59*	29	0	-2	49*	38*	34	33*
CN(c1ccc(OCC(=O)OCC(=O)Nc2ccccc2)cc1)S(=O)(=O)c1ccc(F)cc1	12	21	31	14	-14	.	.	.	.
CCOC(=O)[C@]12CCCC=C1N(Cc1ccc3c(c1)OCO3)C(=O)[C@H](CC(=O)NCc1ccc(OC)c(OC)c1)C2	.	-2	-6	.	.	.	.	.	.
O=C(COC(=O)/C=C/c1ccc(Cl)cc1)Nc1ccc2[nH]c(=O)[nH]c2c1	1	3	-14	0	-9	.	.	.	.
CC1Sc2ccc(S(=O)(=O)NCCc3ccccc3)cc2NC1=O (centres undefined)	5	69*	3	2	-9	66*	5	42	12
O=C(/C=C/c1ccc([N+](=O)[O-])cc1)NCc1cccnc1	0	5	0	1	-13	.	.	.	.
COc1ccccc1OCCCC(=O)Nc1nccs1	2	6	19	0	-10	.	.	.	.
CCN(CC(=O)Nc1c(F)cccc1F)C(=O)c1ccc(S(=O)(=O)NCc2ccco2)cc1	-1	2	3	-1	-5	.	.	.	.
COc1ccc(Cc2nnc(NC(=O)CSc3ccc(Cl)cc3)s2)cc1OC	.	87*	35	.	.	75*	42*	36	20
SMILES	V1aR counter	TAAR1 agonist	TAAR1 antag	OXTR agonist	OXTR potentiate	TAAR1 ag confirm	Ga16 nonsel ag	TAAR1 desens	Ga16 nonsel ant
Cc1ccc(NC(=O)c2ccc(-n3cncn3)c([N+](=O)[O-])c2)cc1F	5	17	19	4	-11	.	.	.	.
O=C(NCCO)c1cc2c([nH]c3ccccc32)c(-c2ccccc2)n1	1	8	7	-2	-7	.	.	.	.
Cc1cc(N/N=C/c2ccc(O)cc2O)nc(N2CCOCC2)n1	-1	.	.	1	-23	.	4	.	9
CCn1cc(CCC(=O)Nc2ccc(Oc3cccnc3)cc2)c2ccccc21	.	0	23	.	.	.	.	.	.
CC(C)C[C@H](NC(=O)[C@@H]1Cc2ccccc2CN1C(=O)OC(C)(C)C)C(=O)NCC1CCC(C(=O)O)CC1 (some centres undefined)	0	2	-11	0	-2	.	.	.	.
CCOc1ccc(-c2c(C(=O)N/N=C/c3ccco3)nnn2-c2nonc2N)cc1	16	92*	-13	6	-6	64*	49*	16	6
Cc1ccc(Nc2cc(C)nc(N3CCOCC3)n2)cc1	-1	42*	-6	-2	-5	35	1	19	6
O=C(CSc1nc2[nH]ncc2c(=O)[nH]1)NCc1ccccc1	0	-1	-4	1	-4	.	.	.	.
COc1cccc(Nc2nc(C(N)COCc3ccccc3)cs2)n1 (centres undefined)	.	59*	33	.	.	80*	11	56*	15
Cc1ccc(SC/C(O)=C(\C#N)c2nc3ccccc3n2C)cc1	2	52*	56*	3	-8	31	51*	19	53*
COc1ccccc1CCn1cnc(-c2ccc(Br)cc2)c1C(C)C	.	45*	36	.	.	68*	9	53*	37*
COc1ccc(Nc2nc(N)nc(CSc3nncn3C)n2)cc1	0	1	3	0	-2	.	.	.	.
Cc1oc(-c2cccs2)nc1CS(=O)CC(=O)NCCc1ccccc1 (centres undefined)	0	58*	-21	-2	-4	73*	4	34	4
Cc1cc(C)c2c(=O)n(CC(=O)Nc3ccc(Cl)cc3)sc2n1	30*	87*	80*	32*	-11	100*	61*	87*	68*
c1cncc(-c2nc(NCc3ccc4c(c3)OCO4)c3ccccc3n2)c1	-1	2	29	-2	-8	.	.	.	.
Cc1ccc(-c2nn(-c3ccc(F)cc3)cc2C(=O)NC2CCC(O)CC2)cc1 (centres undefined)	0	2	-16	0	-3	.	.	.	.
